In ChEMBL document CHEMBL3817796, “Discovery of Novel 15-Lipoxygenase Activators To Shift the Human Arachidonic Acid Metabolic Network toward Inflammation Resolution” (J Med Chem, 2016):
Active and inactive are the calls of the source. The calls are words filed in the database; no cut-off is given here.

How the values were obtained:
[1] = biological target: T1, Polyunsaturated fatty acid lipoxygenase ALOX15 (Homo sapiens, UniProt P16050); assay: Activation of wild-type His6-tagged human 15-LOX expressed in Escherichia coli Rosetta DE3 assessed as 15-HpETE formation pre-incubated for 1 min before arachidonic acid substrate addition by cell free assay
T1 sequence (P16050 whole entry): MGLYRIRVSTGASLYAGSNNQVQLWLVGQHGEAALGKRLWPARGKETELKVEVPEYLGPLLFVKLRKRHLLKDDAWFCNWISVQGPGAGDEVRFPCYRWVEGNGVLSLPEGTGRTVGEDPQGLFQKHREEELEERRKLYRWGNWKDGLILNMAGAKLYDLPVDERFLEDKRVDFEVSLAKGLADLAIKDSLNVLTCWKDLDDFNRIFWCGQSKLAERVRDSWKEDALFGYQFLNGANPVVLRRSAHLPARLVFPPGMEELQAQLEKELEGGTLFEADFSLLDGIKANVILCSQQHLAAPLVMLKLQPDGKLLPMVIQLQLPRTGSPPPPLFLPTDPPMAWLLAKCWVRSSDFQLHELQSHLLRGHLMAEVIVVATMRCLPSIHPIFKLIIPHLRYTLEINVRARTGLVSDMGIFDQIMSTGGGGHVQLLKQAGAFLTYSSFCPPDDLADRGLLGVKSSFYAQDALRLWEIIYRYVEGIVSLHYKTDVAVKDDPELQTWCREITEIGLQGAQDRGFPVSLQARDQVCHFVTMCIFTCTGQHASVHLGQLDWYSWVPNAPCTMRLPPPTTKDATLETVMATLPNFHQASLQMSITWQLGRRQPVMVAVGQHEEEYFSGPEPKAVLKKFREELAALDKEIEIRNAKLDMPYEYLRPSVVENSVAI

[2] = biological target: T1, Polyunsaturated fatty acid lipoxygenase ALOX15; assay: Binding affinity to wild-type His6-tagged human 15-LOX expressed in Escherichia coli Rosetta DE3 by SPR assay
How it was run: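 15-LOX amine-coupled to a CM5 chip at 800 RU, 25 °C, in PBS-P pH 7.4. Compound concentrations in 5% DMSO injected serially; regenerated by buffer washing. KD from Hill fit of response units.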

Blood = assay: Reduction in LTB4 in production in human whole blood at 100 uM pre-incubated for 20 mins before stimulation with LPS and A23187 for 120 mins by LC-MS/MS method; type: functional; design: scale not given: the % may be the effect or the level left
How it was run: (§1)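 Human blood preincubated 20 min at 37 °C with DMSO vehicle or compound in DMSO. LPS added at 100 μg/mL for 24 h at 37 °C, then A23187 at 20 μg/mL final. Samples frozen in liquid nitrogen at time points, lysed by freeze–thaw, with PGB2 internal standard. Analysed by C18 LC-MRM MS, negative ion. Change = control-normalized concentration minus 1, ×100%; 120 min value from AUC.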

[3] = biological target: Prostaglandin G/H synthase 1 (Homo sapiens) (UniProt P23219); assay: Activation of COX1 (unknown origin) assessed as PGG2 to PGH2 conversion by measuring N,N,N',N'-tetramethyl-p-phenylenediamine oxidation at 100 uM by spectrophotometry
Sequence of Prostaglandin G/H synthase 1 (Homo sapiens) (P23219 whole entry): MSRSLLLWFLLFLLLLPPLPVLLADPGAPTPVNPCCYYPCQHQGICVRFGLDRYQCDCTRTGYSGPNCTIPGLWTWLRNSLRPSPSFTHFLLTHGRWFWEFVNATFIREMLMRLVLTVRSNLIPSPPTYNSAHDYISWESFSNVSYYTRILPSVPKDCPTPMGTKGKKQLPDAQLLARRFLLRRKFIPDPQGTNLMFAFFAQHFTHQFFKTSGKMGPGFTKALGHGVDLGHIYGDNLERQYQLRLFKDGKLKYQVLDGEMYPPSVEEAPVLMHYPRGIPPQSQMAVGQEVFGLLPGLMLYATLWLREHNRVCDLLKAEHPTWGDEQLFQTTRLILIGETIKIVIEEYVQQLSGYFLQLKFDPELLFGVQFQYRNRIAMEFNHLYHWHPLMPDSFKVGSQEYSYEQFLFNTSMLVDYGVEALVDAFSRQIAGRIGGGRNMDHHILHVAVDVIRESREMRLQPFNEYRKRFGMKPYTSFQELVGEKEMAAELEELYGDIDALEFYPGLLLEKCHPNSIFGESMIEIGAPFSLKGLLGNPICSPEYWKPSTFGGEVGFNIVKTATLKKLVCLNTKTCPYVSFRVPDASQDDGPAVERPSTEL

[4] = biological target: T2, Prostaglandin E synthase (Homo sapiens) (UniProt O14684); assay: Inhibition of mPGES-1 (unknown origin) assessed as reduction in conversion of PGH2 to PGE2 at 100 uM by EIA method
T2 sequence (whole entry): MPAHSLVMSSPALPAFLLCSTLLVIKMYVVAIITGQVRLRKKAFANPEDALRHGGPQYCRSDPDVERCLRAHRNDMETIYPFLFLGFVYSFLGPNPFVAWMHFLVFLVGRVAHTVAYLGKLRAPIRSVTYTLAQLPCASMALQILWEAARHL
How it was run: (§2)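 mPGES-1 activity taken as conversion of PGH2 to PGE2, with PGE2 measured by EIA. Compound handled as in the 15-LOX assay.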

Prostaglandin E synthase = biological target: T3, Prostaglandin E synthase (Homo sapiens, UniProt O14684); assay: Inhibition of mPGES-1 (unknown origin) assessed as reduction in conversion of PGH2 to PGE2 by EIA method; how it was run: as §2
T3 sequence (O14684 whole entry): T2 sequence (whole entry)

[5] = biological target: T4, Polyunsaturated fatty acid lipoxygenase ALOX15 (Homo sapiens) (UniProt P16050); assay: Activation of 15-LOX in human PMN assessed as 15-HETE production at 6.2 to 40 uM pre-incubated for 15 mins before A23187, Ca2+ and Mg2+ stimulation for 1 hr by LC-MS method
T4 sequence (whole entry): T1 sequence (P16050 whole entry)
How it was run: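 PMNs preincubated 15 min at 37 °C with compound or vehicle, then stimulated 1 h at 37 °C with 10 μM A23187 plus 2 mM Ca2+ and 2 mM Mg2+. Reactions stopped with cold methanol. Eicosanoids quantified by LC-MS.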

[6] = biological target: T4, Polyunsaturated fatty acid lipoxygenase ALOX15 (Homo sapiens); assay: Activation of 15-LOX in human whole blood assessed as 5-HETE production at 100 uM pre-incubated for 20 mins before stimulation with LPS and A23187 for 120 mins in presence of 2 uM 5-LOX inhibitor Zileuton by LC-MS/MS method; type: tissue-based; how it was run: as §1
[7] = biological target: T4, Polyunsaturated fatty acid lipoxygenase ALOX15 (Homo sapiens); assay: Activation of 15-LOX in human whole blood assessed as reduction in TXB2 production at 100 uM pre-incubated for 20 mins before stimulation with LPS and A23187 for 120 mins in presence of 2 uM 5-LOX inhibitor Zileuton by LC-MS/MS method; type: tissue-based; how it was run: as §1
[8] = biological target: T4, Polyunsaturated fatty acid lipoxygenase ALOX15 (Homo sapiens); assay: Activation of 15-LOX in human whole blood assessed as reduction in 5-HETE production at 100 uM pre-incubated for 20 mins before stimulation with LPS and A23187 for 120 mins in presence of 2 uM […] inhibitor Zileuton by LC-MS/MS method; type: tissue-based; how it was run: as §1
[9] = biological target: T4, Polyunsaturated fatty acid lipoxygenase ALOX15 (Homo sapiens); assay: Activation of 15-LOX in human whole blood assessed as reduction in LTB4 production at 100 uM pre-incubated for 20 mins before stimulation with LPS and A23187 for 120 mins in presence of 2 uM […] inhibitor Zileuton by LC-MS/MS method; type: tissue-based; how it was run: as §1
[10] = biological target: T4, Polyunsaturated fatty acid lipoxygenase ALOX15 (Homo sapiens); assay: Activation of 15-LOX in human whole blood assessed as increase in 13-HODE production at 100 uM pre-incubated for 20 mins before stimulation with LPS and A23187 for 120 mins in presence of 2 uM […] inhibitor Zileuton by LC-MS/MS method; type: tissue-based; how it was run: as §1

AC50 [1]: 6.8 µM
Kd [2]: 3.9 µM
Activity [3]: < 5%
inhibition [4]: 63%
IC50 (Prostaglandin E synthase): 20 µM
Activity [5]: Active
Activity [6]: 59%
Activity [7]: Active
Activity [8]: Active
Activity [9]: Active
Activity [10]: Active
SMILES: CN1CCN(CC(=O)N2N=C3/C(=C/c4ccccc4)CCCC3C2c2ccccc2)CC1 (configuration not stated)
Activity (Blood): 52%
